MT1-MMP act inh – MT1-MMP (human) activation inhibition. GFP/RFP ratio change, % at 20 µM. AID 651647. P50281. actives 0.061% (n = 360,000). HT1080 RFP-PRO-GFP cells, GFP/RFP ratio fluorescence, overnight; percent of plate control window, DMSO zero;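 active = GFP/RFP ratio change of at least 30% with cell ATP level not reduced by more than half and red fluorescence within 50% of control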
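system = RFP-PRO-GFP reporter HT1080 cells | dosing = 20 µM single dose, 1% DMSO | timing = overnight cell settling, then overnight compound exposure, 37 °C, 5% CO2 | read-out basis = GFP/RFP fluorescence ratio | controls = DMSO and RFP-L50D-GFP cell wells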
ADAM17 inh – inhibits human ADAM17 | P78536 | recombinant ADAM17, EDANS/DABCYL FRET peptide cleavage | inhibition, % at 6.95 µM | actives 0.83% (n = 370,000) | AID 720648;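 active = inhibition above the mean of compounds lying between control limits plus 3 SD, set per campaign, cut at about 8.5% in these data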
Tn6 DDE FP – inhibitors of Tn6 peptide binding to human fibrin DD(E). Fibrin DD(E) TRITC-Tn6 fluorescence polarization displacement. actives 0.21% (n = 370,000). inhibition, % at 8.3 µM. AID 720509;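 active = inhibition above a per-campaign cutoff: mean of compounds within control limits plus 3 SD, cut at about 15% in these data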
ADAM10 inh – ADAM10 inhibition, QFRET primary screen. actives 0.62% (n = 370,000). recombinant ADAM10, EDANS/DABCYL FRET peptide cleavage, 3 h. inhibition, % at 7 µM. O14672;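 active = inhibition above a per-campaign cutoff equal to the mean of compounds falling between control-based bounds plus 3 SD, cut at about 20% in these data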
Target sequence (O14672 214-748 limits assumed): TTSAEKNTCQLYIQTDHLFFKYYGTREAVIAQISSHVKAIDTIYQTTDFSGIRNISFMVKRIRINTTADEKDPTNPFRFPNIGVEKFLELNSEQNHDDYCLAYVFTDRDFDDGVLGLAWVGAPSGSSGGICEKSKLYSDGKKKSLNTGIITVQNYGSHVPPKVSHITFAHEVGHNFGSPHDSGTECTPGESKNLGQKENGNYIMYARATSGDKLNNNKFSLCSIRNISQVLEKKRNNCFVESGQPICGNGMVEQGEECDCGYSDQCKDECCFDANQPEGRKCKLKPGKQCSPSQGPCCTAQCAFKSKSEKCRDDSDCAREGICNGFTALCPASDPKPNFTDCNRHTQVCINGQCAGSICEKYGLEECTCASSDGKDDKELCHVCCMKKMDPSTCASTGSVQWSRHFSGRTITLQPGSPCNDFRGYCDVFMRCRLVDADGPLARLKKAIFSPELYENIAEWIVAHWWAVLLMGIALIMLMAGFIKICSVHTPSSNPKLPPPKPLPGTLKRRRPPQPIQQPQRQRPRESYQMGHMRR
Tn7 DDE FP – disrupts Tn7 cyclic peptide binding to fibrin D-Dimer-E complex; FP displacement of FITC-Tn7 peptide from fibrin DD(E); 0% = median of compound wells per plate; inhibition, % at 8.3 µM; actives 0.13% (n = 370,000); AID 720508; P02675;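 active = inhibition above the mean of compounds falling within the control limits plus 3 SD of them, cut at about 14% in these data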
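Assay system: Fibrin-DD(E) protein isolated from polymerized human fibrin clots; read-out basis: percent inhibition; medium: Tris/NaCl/CaCl2 buffer, pH 7.8; signal: FP measurement; incubation: 10 min plus 3 h, room temperature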
ADAM10 ctr – inhibits human ADAM10 in ADAM17 exosite counter-screen; recombinant ADAM10, EDANS/DABCYL FRET peptide cleavage, 3 h; actives 47% (n = 2,900); inhibition, % at 6.95 µM; shares compounds with ADAM17 inh;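 active = mean inhibition over the triplicate runs exceeds the activity threshold set in the earlier primary screen, cut at about 20% in these data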
ADAM17 confirm – human ADAM17 inhibition, confirmation | shares compounds with ADAM17 inh | recombinant ADAM17, EDANS/DABCYL QFRET peptide cleavage | inhibition, % at 6.95 µM | actives 65% (n = 2,900) | AID 743257;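 active = mean inhibition across replicates above the hit cutoff set in the primary screen, cut at about 8.5% in these data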
Of the large screens only hits and unclear results are named; the others gave an inactive call (follow-up assays come after a bar, where shown). Rows were chosen to be rich in hits. Some 1.6% of all compounds tested hit in one or more screens of this group.

Cn1cc([N+](=O)[O-])c(C(=O)NNC(=O)c2ccc([N+](=O)[O-])cc2)n1	ADAM17 inh 8.8 | ADAM10 ctr inactive | ADAM17 confirm inactive
CCSc1nsc(NC(=O)Nc2cccc(OC)c2)n1	ADAM17 inh 10.8 | ADAM10 ctr inactive | ADAM17 confirm 14.1
OC(CN1CCN(c2ncc(C(F)(F)F)cc2Cl)CC1)c1ccccc1 (configuration not stated)	ADAM17 inh 10 | ADAM10 ctr inactive | ADAM17 confirm inactive
CC1(C(=O)NCc2cccc(C(F)(F)F)c2)CCN1Cc1ccc(-c2ccccc2)o1 (configuration not stated)	ADAM17 inh 13 | ADAM10 ctr inactive | ADAM17 confirm 10
CC(C)C[C@H]1CN([C@@H](Cc2ccc(O)cc2)CN2CCC[C@@H]2CN2C(=S)NC[C@@H]2Cc2ccccc2)C(=S)N1CCc1ccccc1	ADAM17 inh 8.9 | ADAM10 ctr 34 | ADAM17 confirm 20
CCOc1ccc(N(CC(=O)NCc2ccccc2Cl)S(=O)(=O)c2c(C)noc2C)cc1	none
Cc1ccc(-c2cc(C(=O)NN=Cc3ccc(-c4ccccc4)cc3)[nH]n2)cc1C	none (no result: MT1-MMP act inh)
COc1ccccc1NS(=O)(=O)c1cc(NC(=O)CCC(=O)c2cccs2)ccc1Cl	none
COc1ccc(Cn2ccc3ccc(-c4ccc5ccn(C(=O)c6ccccc6)c5c4)cc32)cc1	none (no result: MT1-MMP act inh)
S=C(NCc1ccc(Cl)cc1)Nc1ccncc1	ADAM17 inh 8.9 | ADAM10 ctr inactive | ADAM17 confirm 13
COc1cc(OC)cc(C(C)c2ccc(C)cc2)c1 (configuration not stated)	none (no result: MT1-MMP act inh)
COc1ccc(Cc2nnc(SCC(=O)Nc3ccc(C)cc3)n(N)c2=O)cc1	ADAM17 inh 9.8 | ADAM10 ctr inactive | ADAM17 confirm inactive
O=C(Cc1ccccc1)NNC(=O)Nc1cccc(Cl)c1	none
C=CCNc1cccc(Br)c1	ADAM17 inh 9.1 | ADAM10 ctr inactive | ADAM17 confirm inactive
O=[N+]([O-])c1ccc(N/N=C/c2ccc(O)c(O)c2O)c(S(=O)(=O)N2CCOCC2)c1	none
COc1ccccc1Nc1nc(N)nc(CSC(=S)N2CC(C)CC(C)C2)n1 (configuration not stated)	ADAM17 inh 12 | ADAM10 ctr 30 | ADAM17 confirm 16
CSc1ccc(CN(C)Cc2cc(=O)oc3c(C)c(C)ccc23)cc1	none
CCCCCCN1C[C@H](n2cc(C3CC3)nn2)[C@@H](O)C[C@@H]1c1ccc(C)cc1	ADAM17 inh 15 | ADAM10 ctr inactive | ADAM17 confirm inactive
Cc1ccc(S(=O)(=O)n2nc(OC(=O)c3ccco3)cc2N)cc1	none
O=C(Nc1cccnc1)c1ccc(CSc2ccc(Cl)cc2)o1	none (no result: MT1-MMP act inh)
COc1cc2cc(Br)cc(Br)c2nc1C	ADAM17 inh 10.5 | ADAM10 ctr 21.1 | ADAM17 confirm 12.9
COc1ccccc1NC(=O)COC(=O)c1cnc(C)cn1	none
C=CC[C@@H](CC(=O)N[C@H](CO)Cc1ccccc1)C(=O)N[C@H](COC(=O)[C@@H](CC=C)Cc1ccc(F)cc1)C(C)(C)C	ADAM17 inh 8.7 | ADAM10 ctr 34 | ADAM17 confirm 19
COc1ccccc1NC(=O)Nc1nc(CC(=O)Nc2ccc(OC)c(OC)c2)cs1	none
CC(C)CNc1cccc2c1S(=O)(=O)N[C@@H](Cc1ccccc1)CO2	none (no result: MT1-MMP act inh)
O=C(COc1ccccc1Cl)Nc1cnn(Cc2ccccc2)c1	ADAM17 inh 9.4 | ADAM10 ctr inactive | ADAM17 confirm inactive
CC(C)C[C@H]1CNC(=S)N1C[C@H]1CCCN1C[C@H](Cc1ccc(O)cc1)N1C[C@H](CC(C)C)N(CCc2ccccc2)C1=S	none
O=C(OC12CCCN(C1)/C(=C/c1cccnc1)C2)c1ccco1 (configuration not stated)	none (no result: MT1-MMP act inh)
COc1ccc(Nc2nc(C)c(-c3ccccc3)s2)cc1	ADAM17 inh 9.1 | ADAM10 ctr inactive | ADAM17 confirm inactive
O=C(CSc1ccccn1)Nc1nc2ccccc2s1	none
CCOC(=O)c1oc2cccc(O)c2c1C	none
CCSc1ccc([C@@H]2[C@H]3C(=O)N(C)C(=O)[C@H]3[C@]3(C(=O)OC)CCCCN23)cc1OC	ADAM17 inh 11 | ADAM10 ctr 26 | ADAM17 confirm 13
CC(C)C[C@H]1CNC(=S)N1C[C@H]1CCCN1C[C@H](Cc1ccc(O)cc1)N1C[C@H](Cc2ccc(O)cc2)N(CCc2ccccc2)C1=S	none
CCCSc1nsc(NC(=O)CCC)n1	ADAM17 inh 9.2 | ADAM10 ctr inactive | ADAM17 confirm inactive
COc1ccc(OC)c(CN2C(=O)c3ccnn3CC2(C)c2nnnn2C2CCCC2)c1 (configuration not stated)	none (no result: MT1-MMP act inh)
COC(=O)C1CCN(C(=O)C2CC(=O)N(c3ccc(OC)cc3)C2c2ccc(OC)cc2)CC1 (configuration not stated)	none (no result: MT1-MMP act inh)
O=C(NCC1COc2ccccc2O1)c1ccc(NC(=O)C(Cl)Cl)cc1 (configuration not stated)	none (no result: MT1-MMP act inh)
Cc1cc(SCCOc2ccccc2)nc(N)n1	ADAM17 inh 11 | ADAM10 ctr inactive | ADAM17 confirm inactive
COc1ccccc1C(=O)/C=C/c1ccc(N2CCCCC2)c([N+](=O)[O-])c1	none
Cc1cc(NC(=O)COC(=O)c2cc([N+](=O)[O-])ccc2N2CCOCC2)ccc1Br	ADAM17 inh 8.7 | ADAM10 ctr 45.7 | ADAM17 confirm 19.4
COc1ccc(NC(=O)c2oc3ccccc3c2NC(=O)C(C)(C)C)cc1	ADAM17 inh 9.7 | ADAM10 ctr inactive | ADAM17 confirm 8.8
Cc1ccc(C(=O)NC2CCCCN(Cc3ccccc3C)C2=O)cc1 (configuration not stated)	none (no result: MT1-MMP act inh)
O=C1[C@H]2[C@@H](c3ccc(C(F)(F)F)cc3)N[C@]3(CCCN(Cc4ccc(F)cc4)C3=O)[C@H]2C(=O)N1Cc1ccccc1	ADAM17 inh 8.9 | ADAM10 ctr 23.9 | ADAM17 confirm 12.7
CCOC(=O)N1CCN(C(=O)C[C@H]2C[C@@]3(C(=O)OC)C(=C[C@H](C(C)(C)C)O[C@@H]3C)N(CCC3=CCCCC3)C2=O)CC1	ADAM17 inh 10.5 (no result: MT1-MMP act inh) | ADAM10 ctr inactive | ADAM17 confirm inactive
